The values below come from ChEMBL document CHEMBL1134288, “Design and optimization of 20-O-linked camptothecin glycoconjugates as anticancer agents” (J Med Chem, 2001).

What is called IC50 is the concentration needed to halve the response being measured. A low value points to greater potency.

The subject of one assay is HT-29. The assay is described as follows: In vitro cytotoxic activity against human colon cancer cell line HT-29 using MTT growth inhibition assay. In kind it is functional, cell-based. The essentials: (§1)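 Cells were grown in RPMI 1640 with 10% FCS, trypsinized at confluence and plated at 50,000 cells/mL, then left 1 day. Compounds in DMSO or water were added, and growth was read 6 days later by MTT (5 mg/mL stock, 5 h at 37 °C). Formazan was dissolved in 2-propanol/water and absorbance read at 595 nm; IC50 was derived from this read-out.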
A general note: Tetrazolium dyes change colour on reduction, which living cells bring about.

Another assay concerns SW480. Put plainly: In vitro cytotoxic activity against human colon cancer cell line SW480 using MTT growth inhibition assay. In kind it is functional, cell-based. The procedure, abridged: as §1
The test system of another assay is B16-F10. Put plainly: In vitro cytotoxic activity against murine melanoma cell line B16F10 using MTT growth inhibition assay. Particulars: Mus musculus. In kind it is functional, cell-based. The procedure, abridged:
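This murine melanoma line was grown in RPMI 1640 with 10% FCS, trypsinized at confluence and seeded at 20,000 cells/mL, then left 1 day. Compounds in DMSO or water were added. After 6 days, MTT (5 mg/mL stock) was added for 5 h at 37 °C, formazan was dissolved in 2-propanol/water, and absorbance was read at 595 nm to give IC50.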

Assay [1] is filed under the species Canis familiaris. The assay is described as follows: In vitro No effect conc (NOEC) with respect to elevated levels of alanine aminotransferase (ALT) using primary hepatocytes of dog. In kind it is functional, Canis lupus familiaris, Hepatocyte. The procedure, abridged: (§2)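 Primary hepatocytes were isolated by two-step liver perfusion: first an EGTA (0.5 mM)/HEPES buffer, then a HEPES (pH 7.4) buffer with CaCl2 and collagenase type IV. Cells were cultured in collagen sandwich gels in supplemented medium with 10% FCS, then given 48 h adaptation. DMSO stocks (3 mM) were diluted in medium. Treatment ran 1-7 days with daily medium change, and ALT, AST and LDH were read in the supernatant.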

The species named for assay [2] is Canis familiaris. The assay is described as follows: In vitro No effect conc (NOEC) with respect to elevated levels of Lactate dehydrogenase (LDH) using primary hepatocytes of dog. In kind it is functional, Canis lupus familiaris, Hepatocyte. The essentials: as §2
The species entered for assay [3] is Homo sapiens. The assay is described as follows: In vitro No effect conc (NOEC) with respect to elevated levels of alanine aminotransferase (ALT) using primary hepatocytes of human. In kind it is functional, Hepatocyte. The procedure, abridged:
as §2

The species entered for assay [4] is Rattus norvegicus. Put plainly: In vitro No effect conc (NOEC) with respect to elevated levels of aspartate aminotransferase (AST) using primary hepatocytes of rat. In kind it is functional, Hepatocyte. The essentials: as §2
The species named for assay [5] is Homo sapiens. Put plainly: In vitro No effect conc (NOEC) with respect to elevated levels of Lactate dehydrogenase (LDH) using primary hepatocytes of human. In kind it is functional, Hepatocyte. The procedure, abridged: as §2
The species entered for assay [6] is Canis familiaris. Put plainly: In vitro No effect conc (NOEC) with respect to elevated levels of aspartate aminotransferase (AST) using primary hepatocytes of dog. In kind it is functional, Canis lupus familiaris, Hepatocyte. The procedure, abridged:
as §2

For assay [7], the species on record is Rattus norvegicus. The assay is described as follows: In vitro No effect conc (NOEC) with respect to elevated levels of alanine aminotransferase (ALT) using primary hepatocytes of rat. In kind it is functional, Hepatocyte. The essentials: as §2
The species entered for assay [8] is Rattus norvegicus. Put plainly: In vitro No effect conc (NOEC) with respect to elevated levels of Lactate dehydrogenase (LDH) using primary hepatocytes of rat. In kind it is functional, Hepatocyte. The procedure, abridged:
as §2

The species named for assay [9] is Homo sapiens. Put plainly: In vitro No effect conc (NOEC) with respect to elevated levels of aspartate aminotransferase (AST) using primary hepatocytes of human. In kind it is functional, Hepatocyte. The procedure, abridged: as §2

For `CC[C@@]1(OC(=O)[C@H](NC(=O)[C@H](Cc2c[nH]cn2)/N=C(\S)Nc2ccc(O[C@H]3O[C@@H](C)[C@@H](O)[C@@H](OC)[C@@H]3O)cc2)C(C)C)C(=O)OCc2c1cc1n(c2=O)Cc2cc3ccccc3nc2-1`, the IC50 was 160 nM in the assay on HT-29, 230 nM with SW480 and 600 nM with B16-F10.
Take `CC[C@@]1(OC(=O)[C@H](NC(=O)[C@H](CCCN=C(N)N)/N=C(\S)Nc2ccc(O[C@H]3O[C@@H](C)[C@@H](O)[C@@H](OC)[C@@H]3O)cc2)C(C)C)C(=O)OCc2c1cc1n(c2=O)Cc2cc3ccccc3nc2-1`: the IC50 is 100 nM in the assay with HT-29, 110 nM in the assay on SW480 and 400 nM in the assay on B16-F10.
`CC[C@@]1(O)C(=O)OCc2c1cc1n(c2=O)Cc2cc3c(CN(C)C)c(O)ccc3nc2-1.Cl` [TOPOTECAN HYDROCHLORIDE]: the NOEC in the assay listed under Canis familiaris [1] was found to be 1 µM; in the assay listed under Canis familiaris [2], 1 µM; in the assay listed under Homo sapiens [3] it was 0.1 µM; in the assay listed under Rattus norvegicus [4], 0.1 µM; in the assay filed under Homo sapiens [5], 10 µM; in the assay filed under Canis familiaris [6], 0.1 µM. Moreover, the NOEC is 0.1 µM in the assay listed under Rattus norvegicus [7], 1 µM in the assay filed under Rattus norvegicus [8] and 1 µM in the assay listed under Homo sapiens [9].
For the compound `CC[C@@]1(OC(=O)[C@H](NC(=O)[C@H](CCCCN)/N=C(\S)Nc2ccc(O[C@H]3O[C@@H](C)[C@@H](O)[C@@H](OC)[C@@H]3O)cc2)C(C)C)C(=O)OCc2c1cc1n(c2=O)Cc2cc3ccccc3nc2-1`, the values for the IC50 in the assay on HT-29, in the assay with SW480 and in the assay with B16-F10 were 120 nM, 150 nM and 600 nM, respectively.
Turning to `CC[C@@]1(OC(=O)CNC(=O)[C@H](CCCCN)/N=C(\S)Nc2ccc(O[C@H]3O[C@@H](C)[C@@H](O)[C@@H](OC)[C@@H]3O)cc2)C(=O)OCc2c1cc1n(c2=O)Cc2cc3ccccc3nc2-1`, the IC50 in the assay with HT-29 amounted to 10 nM; in the assay with SW480, 30 nM; in the assay with B16-F10 it was 50 nM.
As to `CC[C@@]1(OC(=O)C(NC(=O)[C@H](CCCCN)/N=C(\S)Nc2ccc(O[C@H]3O[C@@H](C)[C@@H](O)[C@@H](OC)[C@@H]3O)cc2)C(C)C)C(=O)OCc2c1cc1n(c2=O)Cc2cc3ccccc3nc2-1` (stereo partly specified), the NOEC in the assay filed under Canis familiaris [1] stood at 10 µM; in the assay listed under Canis familiaris [2], 30 µM; in the assay filed under Homo sapiens [3], 30 µM; in the assay filed under Rattus norvegicus [4], 30 µM; in the assay filed under Homo sapiens [5], 30 µM; in the assay filed under Canis familiaris [6], 30 µM. Also, the NOEC in the assay filed under Rattus norvegicus [7], in the assay listed under Rattus norvegicus [8] and in the assay listed under Homo sapiens [9] was 30 µM in each case. Moreover, the IC50 turned out to be 150 nM with HT-29, 170 nM in the assay on SW480 and 700 nM with B16-F10.
For `CC[C@@]1(OC(=O)CNC(=O)[C@H](Cc2c[nH]cn2)/N=C(\S)Nc2ccc(O[C@H]3O[C@@H](C)[C@@H](O)[C@@H](OC)[C@@H]3O)cc2)C(=O)OCc2c1cc1n(c2=O)Cc2cc3ccccc3nc2-1`, the IC50 in the assay on HT-29 was 10 nM; with SW480, 15 nM; in the assay on B16-F10, 30 nM.
On to `CC[C@@]1(OC(=O)C(NC(=O)[C@H](CCCN=C(N)N)/N=C(\S)Nc2ccc(O[C@H]3O[C@@H](C)[C@@H](O)[C@@H](OC)[C@@H]3O)cc2)C(C)C)C(=O)OCc2c1cc1n(c2=O)Cc2cc3ccccc3nc2-1` (stereo partly specified), for which the IC50 in the assay with HT-29 turned out to be 100 nM; with SW480, 170 nM; in the assay with B16-F10, 400 nM.
Regarding `CC[C@@]1(OC(=O)C(NC(=O)[C@H](Cc2c[nH]cn2)/N=C(\S)Nc2ccc(O[C@H]3O[C@@H](C)[C@@H](O)[C@@H](OC)[C@@H]3O)cc2)C(C)C)C(=O)OCc2c1cc1n(c2=O)Cc2cc3ccccc3nc2-1` (stereo partly specified), the NOEC is 10 µM in the assay filed under Canis familiaris [1]; 10 µM in the assay listed under Canis familiaris [2]; 30 µM in the assay listed under Homo sapiens [3]; 10 µM in the assay listed under Rattus norvegicus [4]; 30 µM in the assay filed under Homo sapiens [5]; 10 µM in the assay listed under Canis familiaris [6]. Moreover, the NOEC was 10 µM in the assay listed under Rattus norvegicus [7], 10 µM in the assay filed under Rattus norvegicus [8] and 30 µM in the assay listed under Homo sapiens [9]. Further, the IC50 turned out to be 60 nM with HT-29, 170 nM in the assay with SW480 and 250 nM with B16-F10.
